{
  "source": "ChEMBL document CHEMBL5661974",
  "about": "“Pharmacologic characterization of a potent inhibitor of class I phosphatidylinositide 3-kinases” (Cancer Res, 2007)",
  "key": {"[1]": {"test": "Tmax in BALB/C mouse liver at 2.5 mg/kg, iv by LC-MS/MS analysis", "format": "ADME, organism-based", "method_in_brief": "(§1)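 Female BALB/c mice, 6–8 weeks old, given 2.5 mg/kg i.v. in 10% DMSO, 0.5% Tween 20 in saline. Plasma came from serial bleeds; tissues were homogenized in 2 or 3 volumes PBS. Samples were methanol-precipitated with an analogue internal standard, then LC-MS/MS by multiple reaction monitoring against an 8-point external calibration of 2–20,000 nmol/L. Parameters came from WinNonlin noncompartmental analysis, model 201 for plasma and model 200 for tissues.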"}, "[2]": {"test": "AUClast in BALB/C mouse plasma at 2.5 mg/kg, iv by LC-MS/MS analysis", "format": "ADME, organism-based", "method_in_brief": "as §1"}, "[3]": {"test": "Inhibition of recombinant human PI3K in cricetulus griseus CHO cells expressing GFP-tagged AKT1 assessed as translocation to the plasma membrane following IGF-1 stimulation by fluorescence assay", "method_in_brief": "(§2)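 CHO cells expressing GFP-tagged AKT1, AKT2, AKT3 or PDK1, held in 0.05% serum with 0.1% BSA and stimulated with 100 nmol/L IGF-1. Plasma-membrane translocation was read by automated fluorescence imaging, with IC50 from concentration-response curves; Z' above 0.5.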"}, "[4]": {"test": "AUClast in BALB/C mouse plasma at 50 mg/kg, ip by LC-MS/MS analysis", "format": "ADME, organism-based", "conditions": "in vivo", "method_in_brief": "(§3)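 Female BALB/c mice, 6–8 weeks old, dosed i.p. at 50 mg/kg in 20% […] β-cyclodextrin in saline, 0.1 mL/10 g. Serial blood samples; plasma was methanol-precipitated with an analogue internal standard. LC-MS/MS multiple reaction monitoring, external calibration 2–20,000 nmol/L. Noncompartmental analysis, model 200.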"}, "U-87 MG [5]": {"system": "U-87 MG", "conditions": "Homo sapiens, time 4.0 hrs"}, "MDA-MB-468 [6]": {"system": "MDA-MB-468", "test": "Antiproliferative activity against human MDA-MB-468 cells harboring PTEN deletion assessed as cell growth inhibition incubated for 96 hrs by SRB assay", "format": "functional"}, "[7]": {"test": "Cmax in BALB/C mouse spleen at 2.5 mg/kg, iv by LC-MS/MS analysis", "format": "ADME, organism-based", "method_in_brief": "as §1"}, "Detroit 562": {"system": "Detroit 562", "test": "Antiproliferative activity against human Detroit 562 cells harboring PI3KCA mutant assessed as cell growth inhibition incubated for 96 hrs by SRB assay", "format": "functional"}, "[8]": {"test": "AUClast in BALB/C mouse liver at 2.5 mg/kg, iv by LC-MS/MS analysis", "format": "ADME, organism-based", "method_in_brief": "as §1"}, "[9]": {"test": "Inhibition of recombinant human PI3K in cricetulus griseus CHO cells expressing GFP-tagged AKT3 assessed as translocation to the plasma membrane following IGF-1 stimulation by fluorescence assay", "method_in_brief": "as §2"}, "OVCAR-3 [10]": {"system": "OVCAR-3", "conditions": "Homo sapiens, dose 100.0 mg/kg, route ip"}, "[11]": {"test": "Half life in BALB/C mouse kidney at 2.5 mg/kg, iv by LC-MS/MS analysis", "format": "ADME, organism-based", "method_in_brief": "as §1"}, "OVCAR-3 [12]": {"system": "OVCAR-3", "conditions": "Homo sapiens, dose 100.0 mg/kg, route ip, time 750.0 min"}, "MDA-MB-468 [13]": {"system": "MDA-MB-468", "test": "Antitumor activity against PTEN null human MDA-MB-468 cells xenografted female Ncr model assessed as T/C at 70 mg/kg, ip administered once a daily for 40 days relative to control", "format": "functional", "conditions": "time 40 day"}, "OVCAR-3 [14]": {"system": "OVCAR-3", "test": "Antitumor activity against human OVCAR-3 cells xenografted female Ncr model assessed as T/C at 15 mg/kg, ip administered daily for 15 days relative to control", "format": "functional", "conditions": "time 15 day"}, "U-87 MG [15]": {"system": "U-87 MG", "test": "Antitumor activity against PTEN null human U-87MG cells xenografted female Ncr model assessed as body weight loss at 70 mg/kg, ip administered daily for 14 days relative to control", "conditions": "time 14 day"}, "[16]": {"test": "Inhibition of recombinant human PI3K in cricetulus griseus CHO cells expressing GFP-tagged PDK1 assessed as translocation to the plasma membrane following IGF-1 stimulation by fluorescence assay", "method_in_brief": "as §2"}, "HCT-116 [17]": {"system": "HCT-116", "test": "Antitumor activity against PIK3CA mutant human HCT-116 cells xenografted female Ncr model assessed as T/C at 30 mg/kg, ip administered twice a daily for 21 days relative to control", "format": "functional", "conditions": "time 21 day"}, "MDA-MB-435 [18]": {"system": "MDA-MB-435", "test": "Antitumor activity against ERB-B2 overexpressing human MDA-MB-435 cells xenografted female Ncr model assessed as T/C at 30 mg/kg, ip administered once a daily for 14 days relative to control", "format": "functional", "conditions": "time 14 day"}, "HCT-116 [19]": {"system": "HCT-116", "test": "Antitumor activity against PIK3CA mutant human HCT-116 cells xenografted female Ncr model assessed as T/C at 30 mg/kg, ip administered once a daily for 21 days relative to control", "format": "functional", "conditions": "time 21 day"}, "HCT-116 [20]": {"system": "HCT-116", "test": "Antiproliferative activity against human HCT-116 cells harboring PI3KCA mutant assessed as cell growth inhibition incubated for 96 hrs by SRB assay", "format": "functional"}, "[21]": {"test": "Cmax in BALB/C mouse liver at 2.5 mg/kg, iv by LC-MS/MS analysis", "format": "ADME, organism-based", "method_in_brief": "as §1"}, "MDA-MB-435 [22]": {"system": "MDA-MB-435", "test": "Antitumor activity against ERB-B2 overexpressing human MDA-MB-435 cells xenografted female Ncr model assessed as T/C at 30 mg/kg, ip administered twice a daily for 14 days relative to control", "format": "functional", "conditions": "time 14 day"}, "U-87 MG [23]": {"system": "U-87 MG", "test": "Antitumor activity against PTEN null human U-87MG cells xenografted female Ncr model assessed as T/C at 40 mg/kg, ip administered once a daily for 14 days relative to control", "format": "functional, U-87MG ATCC", "conditions": "time 14 day"}, "IGROV-1": {"system": "IGROV-1", "test": "Antiproliferative activity against human IGROV-1 cells harboring PI3KCA/PTEN mutant assessed as cell growth inhibition incubated for 96 hrs by SRB assay", "format": "functional"}, "PC-3 [24]": {"system": "PC-3", "test": "Antiproliferative activity against human PC-3 cells harboring PTEN deletion assessed as cell growth inhibition incubated for 96 hrs by SRB assay", "format": "functional"}, "[25]": {"test": "Volume of distribution in BALB/C mouse plasma at 50 mg/kg, ip by LC-MS/MS analysis", "format": "ADME, organism-based", "conditions": "in vivo", "method_in_brief": "as §3"}, "[26]": {"test": "Half life in BALB/C mouse liver at 2.5 mg/kg, iv by LC-MS/MS analysis", "format": "ADME, organism-based", "method_in_brief": "as §1"}, "U-87 MG [27]": {"system": "U-87 MG", "test": "Inhibition of recombinant PI3K in human U-87MG cells assessed as phosphorylation of GSK3beta at Ser9 at 5 times of GI50 concentration within 15 mins treatment by immunoblot analysis", "format": "cell-based"}, "U-87 MG [28]": {"system": "U-87 MG", "conditions": "Homo sapiens, time 24.0 hrs"}, "[29]": {"test": "Half life in BALB/C mouse spleen at 2.5 mg/kg, iv by LC-MS/MS analysis", "format": "ADME, organism-based", "method_in_brief": "as §1"}, "U-87 MG [30]": {"system": "U-87 MG", "test": "Inhibition of cell migration in human U-87MG cells at 50 nmol/L incubated for 16 to 24 hrs by transwell assay relative to control", "format": "functional, U-87MG ATCC", "conditions": "time 16-24 hrs"}, "U-87 MG [31]": {"system": "U-87 MG", "test": "Antiproliferative activity against human U-87MG cells harboring PTEN deletion assessed as cell growth inhibition incubated for 96 hrs by SRB assay", "format": "functional, U-87MG ATCC"}, "PC-3 [32]": {"system": "PC-3", "test": "Antitumor activity against PTEN null human PC-3 cells xenografted male Ncr model assessed as body weight loss at 30 mg/kg, ip administered once a daily for 14 days relative to control", "conditions": "time 14 day"}},
  "note": "The source made the active and inactive calls. The calls are words filed in the database; no cut-off is given here.",
  "data": [
    {"smiles": "Oc1cccc(-c2nc(N3CCOCC3)c3oc4ncccc4c3n2)c1", "note": "[PI-103]", "values": [
      {"measurement": "Tmax", "setting": "[1]", "result": 4.98, "unit": "min"},
      {"measurement": "AUC(0-t)", "setting": "[2]", "result": 0.624, "unit": "µM·h"},
      {"measurement": "IC50", "setting": "[3]", "result": 17, "unit": "nM"},
      {"measurement": "AUClast", "setting": "[4]", "result": 20.459, "unit": "µM·h"},
      {"measurement": "inhibition", "setting": "U-87 MG [5]", "result": "Active"},
      {"measurement": "GI50", "setting": "MDA-MB-468 [6]", "result": 690, "unit": "nM"},
      {"measurement": "Cmax", "setting": "[7]", "result": 1360, "unit": "nM"},
      {"measurement": "GI50", "setting": "Detroit 562", "result": 360, "unit": "nM"},
      {"measurement": "AUC(0-t)", "setting": "[8]", "result": 0.801, "unit": "µM·h"},
      {"measurement": "IC50", "setting": "[9]", "result": 11, "unit": "nM"},
      {"measurement": "inhibition", "setting": "OVCAR-3 [10]", "result": "Active"},
      {"measurement": "half-life", "setting": "[11]", "result": 0.9, "unit": "h"},
      {"measurement": "inhibition", "setting": "OVCAR-3 [12]", "result": "Active"},
      {"measurement": "T/C", "setting": "MDA-MB-468 [13]", "result": 47.2, "unit": "%"},
      {"measurement": "T/C", "setting": "OVCAR-3 [14]", "result": 61, "unit": "%"},
      {"measurement": "Body weight loss", "setting": "U-87 MG [15]", "result": "<15", "unit": "%"},
      {"measurement": "IC50", "setting": "[16]", "result": 66, "unit": "nM"},
      {"measurement": "T/C", "setting": "HCT-116 [17]", "result": 48, "unit": "%"},
      {"measurement": "T/C", "setting": "MDA-MB-435 [18]", "result": 85, "unit": "%"},
      {"measurement": "T/C", "setting": "HCT-116 [19]", "result": 98.6, "unit": "%"},
      {"measurement": "GI50", "setting": "HCT-116 [20]", "result": 930, "unit": "nM"},
      {"measurement": "Cmax", "setting": "[21]", "result": 802, "unit": "nM"},
      {"measurement": "T/C", "setting": "MDA-MB-435 [22]", "result": 69.8, "unit": "%"},
      {"measurement": "T/C", "setting": "U-87 MG [23]", "result": 89.1, "unit": "%"},
      {"measurement": "GI50", "setting": "IGROV-1", "result": 60, "unit": "nM"},
      {"measurement": "GI50", "setting": "PC-3 [24]", "result": 100, "unit": "nM"},
      {"measurement": "Vd", "setting": "[25]", "result": 0.71, "unit": "L"},
      {"measurement": "half-life", "setting": "[26]", "result": 4.2, "unit": "h"},
      {"measurement": "inhibition", "setting": "U-87 MG [27]", "result": "Active"},
      {"measurement": "inhibition", "setting": "U-87 MG [28]", "result": "Active"},
      {"measurement": "half-life", "setting": "[29]", "result": 1.3, "unit": "h"},
      {"measurement": "inhibition at 0.05 µM", "setting": "U-87 MG [30]", "result": 44, "unit": "%"},
      {"measurement": "GI50", "setting": "U-87 MG [31]", "result": 180, "unit": "nM"},
      {"measurement": "Body weight loss", "setting": "PC-3 [32]", "result": "<15", "unit": "%"}
    ]}
  ]
}
